Active and inactive are the calls of the source. No cut-off for these calls is given here.
Legend:
[1] = Antitumor activity against mouse P388D1 cells xenografted in DBA/2 mouse assessed as increase of mean survival days at 75 mg/kg, ip qd administered as 2 cycles on day 1 to 3 and day 8 to 10; type: functional; settings: route intraperitoneal
Outline: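 P388D1 mouse leukemia cells, grown in RPMI with 10% FBS, were implanted ip at 10^5 cells per mouse on day 0 into female DBA/2 mice (18–22 g, SPF) and randomized 10 per group. Dosing was once daily ip in 50% PEG400/deionized water (pH 7.0) on days 1–3 and 8–10, with vehicle for controls. Deaths were recorded daily, and MST and %ILS were calculated.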

HL-60 = experiment: Cytotoxicity against human HL60 cells after 3 days by XTT assay; type: functional, cell-based; settings: HL-60, 72 h
Outline: (§1)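 Suspension-grown cell lines, 3-day compound incubation; viability read by XTT metabolic assay; IC50 averaged from four independent experiments.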

MT4 = experiment: Cytostatic activity against human MT4 cells after 5 days by SRB assay; type: functional; settings: MT4, 120 h
HT-29 = experiment: Cytotoxicity against human HT-29 cells after 3 days by MTT assay; type: functional, cell-based; settings: HT-29, 72 h
HCT-116 [2] = experiment: Cytotoxicity against human HCT116 cells after 3 days by MTT assay; type: functional, cell-based; settings: HCT-116, 72 h
CCRF-CEM [3] = experiment: Cell cycle arrest in human CCRF-CEM cells assessed as accumulation at G2/M phase at 5 time GI50 using propidium iodide staining by flow cytometry; type: functional, cell-based
Outline: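 CCRF-CEM seeded at 5 × 10^5 cells/ml, grown in RPMI 1640 with 10% FCS at 37 °C with 1× or 5× GIC50 of compound; vehicle controls harvested at same times. Cells ethanol-fixed, RNase-treated, stained with propidium iodide, flow cytometry at 488 nm; cell cycle phases scored.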

SK-N-AS = experiment: Cytotoxicity against human SK-N-AS cells after 3 days by MTT assay; type: functional, cell-based; settings: 72 h
DU-145 [4] = experiment: Metabolic stability in human DU145 cells assessed as sodium ((2R,3S,4R,5R)-5-(4-amino-7H-pyrrolo[2,3-d]pyrimidin-7-yl)-3,4-dihydroxytetrahydrofuran-2-yl)methyl hydrogentriphosphate-NTP formation per million of cells at 10 uM after 24 hrs by LC/MS/MS analysis; type: ADME, cell-based; settings: du-145, 24 h
Outline: (§2)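 Du145 seeded at 60% confluence in MEM/10% FBS; next day exposed to 10 μM compound for 6 or 24 h. Cells trypsinized, extracted in 70% MeOH, dried, resuspended in 1 mM ammonium phosphate pH 8.5. Nucleoside, NMP and NTP quantified by ion-pairing (dimethylhexylamine) LC/MS/MS against untreated-cell-extract standard curves; pmol per million cells.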

[5] = Cytotoxicity against human MES-SA cells after 3 days by MTT assay; type: functional, cell-based; settings: 72 h
[6] = Cytotoxicity against human HeLaS3 cells after 3 days by XTT assay; type: functional, cell-based; settings: HeLa S3, 72 h; outline: as §1
K562 [7] = experiment: Cytotoxicity against human K562 cells after 3 days by MTT assay; type: functional, cell-based; settings: K562, 72 h
DU-145 [8] = experiment: Metabolic stability in human DU145 cells assessed as nucleoside formation per million of cells at 10 uM after 6 hrs by LC/MS/MS analysis; type: ADME, cell-based; settings: du-145, 6 h; outline: as §2
[9] = Cytotoxicity against human U87MG cells after 3 days by MTT assay; type: functional, cell-based, U-87MG ATCC; settings: U-87 MG, 72 h
HCT-15 = experiment: Cytostatic activity against human HCT15 cells after 5 days by SRB assay; type: functional; settings: HCT-15, 120 h
Outline: (§3)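 Cells seeded per line density, overnight at 37 °C; day-zero plate TCA-fixed. 5-fold serial dilutions added, 5-day incubation; TCA fixation, 0.057% SRB in 1% acetic acid 30 min, dye dissolved in 10 mM Tris pH 10.5, A500. Growth relative to day-zero and untreated; GIC50 from sigmoidal dose–response fit; mean of two independent experiments.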

DU-145 [10] = experiment: Metabolic stability in human DU145 cells assessed as sodium ((2R,3S,4R,5R)-5-(4-amino-7H-pyrrolo[2,3-d]pyrimidin-7-yl)-3,4-dihydroxytetrahydrofuran-2-yl)methyl hydrogenphosphate-NMP formation per million of cells at 10 uM after 6 hrs by LC/MS/MS analysis; type: ADME, cell-based; settings: du-145, 6 h; outline: as §2
SK-OV-3 = experiment: Cytotoxicity against human SKOV3 cells after 3 days by MTT assay; type: functional, cell-based; settings: SK-OV-3, 72 h
NCI-H23 = experiment: Cytostatic activity against human NCI-H23 cells after 5 days by SRB assay; type: functional; settings: NCI-H23, 120 h; outline: as §3
BT-549 = experiment: Cytotoxicity against human BT549 cells after 3 days by MTT assay; type: functional, cell-based; settings: BT-549, 72 h
PC-3 [11] = experiment: Cytostatic activity against human PC3 cells after 5 days by SRB assay; type: functional; settings: PC-3, 120 h; outline: as §3
Adenosine kinase = Adenosine kinase (Homo sapiens, UniProt P55263); experiment: Inhibition of human ADK using [3H]-adenosine by scintillation counting
BV-173 = experiment: Cytotoxicity against human BV173 cells after 3 days by MTT assay; type: functional, cell-based; settings: BV-173, 72 h
[12] = Cytotoxicity against human CEM-DNR-bulk cells after 3 days by MTT assay; type: functional, cell-based; settings: 72 h
EL4 = experiment: Cytotoxicity against mouse EL4 cells after 3 days by MTT assay; type: functional, cell-based; settings: EL4, 72 h
HCT-116 [13] = experiment: Cytostatic activity against human HCT116 cells after 5 days by SRB assay; type: functional; settings: HCT-116, 120 h; outline: as §3
CCRF-CEM [14] = experiment: Cytotoxicity against human CCRF-CEM cells after 3 days by XTT assay; type: functional, cell-based; settings: 72 h; outline: as §1
[15] = Antitumor activity against mouse P388D1 cells xenografted in DBA/2 mouse assessed as increase of mean survival days at 35 mg/kg, ip qd administered as 2 cycles on day 1 to 3 and day 8 to 10; settings: route intraperitoneal
C6 = experiment: Cytotoxicity against rat C6 cells after 3 days by MTT assay; type: functional, cell-based; settings: C6, 72 h
CT26 = experiment: Cytotoxicity against mouse CT26 cells after 3 days by MTT assay; type: functional, cell-based; settings: CT26, 72 h
PC-3 [16] = experiment: Cytotoxicity against human PC3 cells after 3 days by MTT assay; type: functional, cell-based; settings: PC-3, 72 h
MAT-Ly-Lu = experiment: Cytotoxicity against rat MAT-LyLu cells after 3 days by MTT assay; type: functional, cell-based; settings: 72 h
DU-145 [17] = experiment: Metabolic stability in human DU145 cells assessed as nucleoside formation per million of cells at 10 uM after 24 hrs by LC/MS/MS analysis; type: ADME, cell-based; settings: du-145, 24 h; outline: as §2
K562 [18] = experiment: Cytotoxicity against human paclitaxel resistant K562 cells after 3 days by MTT assay; type: functional, cell-based; settings: K562, 72 h
CCRF-CEM [19] = experiment: Inhibition of RNA synthesis in human CCRF-CEM cells assessed as BrU incorporation at 1 to 5 times GI50 after 1 hr by FACS analysis; type: functional, cell-based
Outline: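 CCRF-CEM cultured as for cell cycle (1× or 5× GIC50), pulsed with 1 mM 5-bromouridine 30 min. Paraformaldehyde/NP-40 fixation, anti-BrdU antibody cross-reacting with BrU, FITC secondary, propidium iodide/RNase counterstain, flow cytometry at 488 nm.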

Sequence of Adenosine kinase (P55263 whole entry): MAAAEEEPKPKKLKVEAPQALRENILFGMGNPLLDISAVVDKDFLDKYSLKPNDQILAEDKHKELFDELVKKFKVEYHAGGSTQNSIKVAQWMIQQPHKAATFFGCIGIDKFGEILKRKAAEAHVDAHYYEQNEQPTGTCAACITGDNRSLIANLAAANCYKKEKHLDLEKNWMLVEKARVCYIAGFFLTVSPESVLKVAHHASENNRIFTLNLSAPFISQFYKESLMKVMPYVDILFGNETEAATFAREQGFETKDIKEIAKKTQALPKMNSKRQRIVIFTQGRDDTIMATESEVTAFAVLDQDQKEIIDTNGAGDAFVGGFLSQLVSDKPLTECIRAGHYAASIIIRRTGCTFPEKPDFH

Nc1ncnc2c1c(-c1cccs1)cn2[C@@H]1O[C@H](CO)[C@@H](O)[C@H]1O
MSD [1]: 15.1 days
IC50 (HL-60): 950 nM
GI50 (MT4): 35 nM
IC50 (HT-29): 96 nM
IC50 (HCT-116 [2]): 60 nM
Activity (CCRF-CEM [3]): Active
IC50 (SK-N-AS): > 10000 nM
Stability (DU-145 [4]): 1.96 pmol
IC50 [5]: 232 nM
IC50 [6]: 20 nM
IC50 (K562 [7]): 25 nM
Stability (DU-145 [8]): 4.66 pmol
IC50 [9]: > 10000 nM
GI50 (HCT-15): 11 nM
Stability (DU-145 [10]): 5.04 pmol
IC50 (SK-OV-3): > 10000 nM
GI50 (NCI-H23): 3.7 nM
IC50 (BT-549): 119 nM
GI50 (PC-3 [11]): 1620 nM
IC50 (Adenosine kinase): > 5000 nM
IC50 (BV-173): 105 nM
IC50 [12]: 91 nM
IC50 (EL4): 9300 nM
GI50 (HCT-116 [13]): 2.6 nM
IC50 (CCRF-CEM [14]): 50 nM
MSD [15]: 15 days
IC50 (C6): 4540 nM
IC50 (CT26): 124 nM
IC50 (PC-3 [16]): 8730 nM
IC50 (MAT-Ly-Lu): 180 nM
Stability (DU-145 [17]): 30.4 pmol
IC50 (K562 [18]): 47 nM
inhibition (CCRF-CEM [19]): Active

Reference: ChEMBL document CHEMBL1811802, “Synthesis and significant cytostatic activity of 7-hetaryl-7-deazaadenosines” (J Med Chem, 2011)
